Data reported in ChEMBL document CHEMBL1144816, “Potential anticancer activity of naturally occurring and semisynthetic derivatives of aculeatins A and B from Amomum aculeatum” (2008).
pEC50: −log10 of the molar value. Calls of active or inactive are those of the source. No cut-off for these calls is given here.

Experiments:
Lu1 [1] = assay: Cytotoxicity against human Lu1 cells; type: functional; settings: read-out: ED50 (the source's name)
LNCaP [2] = assay: Cytotoxicity against human LNCaP cells; type: functional; settings: read-out: ED50 (the source's name)
MCF7 [3] = assay: Cytotoxicity against human MCF7 cells; type: functional; settings: read-out: ED50 (the source's name)
P388 = assay: Antitumor activity against mouse P388 lymphocytic leukemia model at 15 mg/kg, ip relative to control; type: functional; settings: route intraperitoneal
Summary of the method: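 Murine P388 lymphocytic leukemia in vivo. Compound given by intraperitoneal injection at 15 mg/kg/injection. Activity expressed as T/C (%) relative to control.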

[4] = Antitumor activity against human A2780S cells xenografted in mouse at 3 mg/kg relative to control; type: functional, A2780
Summary of the method: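 Mice bearing human A2780S ovarian carcinoma xenografts; dosed at 3 mg/kg/injection; activity read out as log cell kill versus control; run per a previously published protocol.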

MCF7 [5] = assay: Inhibition of human MCF7 cells propagated in hollow fibers via intraperitoneal site of immunodeficient mouse at 6.25 to 50 mg/kg after 3 to 6 days; type: functional; settings: dose mg/kg 6.25-50
Summary of the method: (§1)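 Lu1, LNCaP or MCF-7 cells in hollow fibers implanted subcutaneously or intraperitoneally in immunodeficient mice. Dosing was once daily by intraperitoneal injection at 6.25, 12.5, 25 or 50 mg/kg on days 3–6 after implantation. Growth inhibition was measured against vehicle-treated animals.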

Lu1 [6] = assay: Inhibition of human Lu1 cells propagated in hollow fibers via intraperitoneal site of immunodeficient mouse at 6.25 to 50 mg/kg after 3 to 6 days; type: functional, organism-based; summary of the method: as §1
LNCaP [7] = assay: Inhibition of human LNCaP cells propagated in hollow fibers via intraperitoneal site of immunodeficient mouse at 6.25 to 50 mg/kg after 3 to 6 days; type: functional, organism-based; summary of the method: as §1
MCF7 [8] = assay: Inhibition of human MCF7 cells propagated in hollow fibers via subcutaneous site of immunodeficient mouse at 6.25 to 50 mg/kg after 3 to 6 days; type: functional, organism-based; summary of the method: as §1
Lu1 [9] = assay: Inhibition of human Lu1 cells propagated in hollow fibers via subcutaneous site of immunodeficient mouse at 6.25 to 50 mg/kg after 3 to 6 days; type: functional, organism-based; summary of the method: as §1
LNCaP [10] = assay: Inhibition of human LNCaP cells propagated in hollow fibers via subcutaneous site of immunodeficient mouse at 6.25 to 50 mg/kg after 3 to 6 days; type: functional, organism-based; summary of the method: as §1

CCCCCCCCCCCCC[C@@H]1C[C@@H](OC(=O)c2c(Br)c(Br)c(Br)c(Br)c2C(=O)O)C[C@]2(CCC3(C=CC(=O)C=C3)O2)O1
pEC50 (Lu1 [1]; Homo sapiens, Lu1): 4.99
pEC50 (LNCaP [2]; Homo sapiens, LNCaP): 5.29
pEC50 (MCF7 [3]; Homo sapiens, MCF7): 5.33

CCCCCCCCCCCCC[C@@H]1C[C@@H](OC(=O)c2cc(F)c(Cl)nc2Cl)C[C@]2(CCC3(C=CC(=O)C=C3)O2)O1
pEC50 (Lu1 [1]; Homo sapiens, Lu1): 4.65
pEC50 (LNCaP [2]; Homo sapiens, LNCaP): 4.75
pEC50 (MCF7 [3]; Homo sapiens, MCF7): 4.84

CCCCCCCCCCCCC[C@@H]1C[C@@H](OC(C)=O)C[C@@]2(CCC3(C=CC(=O)C=C3)O2)O1
pEC50 (Lu1 [1]; Homo sapiens, Lu1): 5.24
pEC50 (LNCaP [2]; Homo sapiens, LNCaP): 5.66
pEC50 (MCF7 [3]; Homo sapiens, MCF7): 5.46

CCCCCCCCCCCCC[C@@H]1C[C@@H](OC(=O)COCC(=O)O)C[C@]2(CCC3(C=CC(=O)C=C3)O2)O1
pEC50 (Lu1 [1]; Homo sapiens, Lu1): 5.47
pEC50 (LNCaP [2]; Homo sapiens, LNCaP): 5.72
pEC50 (MCF7 [3]; Homo sapiens, MCF7): 5.89

CCCCCCCCCCCCC[C@@H]1C[C@@H](OC(=O)[C@@]23CC[C@@](C)(C(=O)O2)C3(C)C)C[C@]2(CCC3(C=CC(=O)C=C3)O2)O1
pEC50 (Lu1 [1]; Homo sapiens, Lu1): 5.40
pEC50 (LNCaP [2]; Homo sapiens, LNCaP): 5.52
pEC50 (MCF7 [3]; Homo sapiens, MCF7): 5.49

CCCCCCCCCCCCC[C@@H]1C[C@@H](OC(C)=O)C[C@]2(CCC3(C=CC(=O)C=C3)O2)O1
pEC50 (Lu1 [1]; Homo sapiens, Lu1): 5.59
pEC50 (LNCaP [2]; Homo sapiens, LNCaP): 5.96
pEC50 (MCF7 [3]; Homo sapiens, MCF7): 5.82

CCCCCCCCCCCCC[C@@H]1CC(=O)C[C@]2(CCC3(C=CC(=O)C=C3)O2)O1
pEC50 (Lu1 [1]; Homo sapiens, Lu1): 4.52
pEC50 (LNCaP [2]; Homo sapiens, LNCaP): 4.66
pEC50 (MCF7 [3]; Homo sapiens, MCF7): 5.12

CCCCCCCCCCCCC[C@@H]1C[C@@H](OC(=O)c2ccc(Br)cc2)C[C@]2(CCC3(C=CC(=O)C=C3)O2)O1
pEC50 (Lu1 [1]; Homo sapiens, Lu1): 5.89
pEC50 (LNCaP [2]; Homo sapiens, LNCaP): 6.10
pEC50 (MCF7 [3]; Homo sapiens, MCF7): 6.15

CCCCCCCCCCCCC[C@@H]1C[C@@H](OC(=O)c2c(Cl)c(Cl)c(Cl)c(Cl)c2C(=O)O)C[C@]2(CCC3(C=CC(=O)C=C3)O2)O1
pEC50 (Lu1 [1]; Homo sapiens, Lu1): 4.89
pEC50 (LNCaP [2]; Homo sapiens, LNCaP): 5.24
pEC50 (MCF7 [3]; Homo sapiens, MCF7): 5.32

CCCCCCCCCCC[C@@H]1C[C@H](O)C[C@@]2(CCC3(C=CC(=O)C=C3)O2)O1 (relative stereo) [ACULEATIN E]
pEC50 (Lu1 [1]; Homo sapiens, Lu1): 5.74
pEC50 (LNCaP [2]; Homo sapiens, LNCaP): 5.74
pEC50 (MCF7 [3]; Homo sapiens, MCF7): 6.30

CCCCCCCCCCC[C@@H]1C[C@@H](O)C[C@]2(CCC3(C=CC(=O)C=C3)O2)O1 (relative stereo) [ACULEATIN F]
pEC50 (Lu1 [1]; Homo sapiens, Lu1): 6.00
pEC50 (LNCaP [2]; Homo sapiens, LNCaP): 6.15
pEC50 (MCF7 [3]; Homo sapiens, MCF7): 6.30

CCCCCCCCCCCCC[C@@H]1C[C@@H](O)C[C@@]2(CC[C@]3(C=CC(=O)C[C@@H]3O)O2)O1 (relative stereo) [ACULEATOL E]
pEC50 (Lu1 [1]; Homo sapiens, Lu1): 5.74
pEC50 (LNCaP [2]; Homo sapiens, LNCaP): 5.36
pEC50 (MCF7 [3]; Homo sapiens, MCF7): 5.41

CCCCCCCCCCCCCCC[C@@H](O)CC1(OC)CCC2(C=CC(=O)C=C2)O1 (stereo in doubt; 6)
pEC50 (Lu1 [1]): 6.05
pEC50 (LNCaP [2]): 6.15
pEC50 (MCF7 [3]): 6.05

CCCCCCCCCCCCCCC[C@@H](O)CC1(OC)CCC2(C=CC(=O)C=C2)O1 (stereo in doubt; 7)
pEC50 (Lu1 [1]; Homo sapiens, Lu1): 6.30
pEC50 (LNCaP [2]; Homo sapiens, LNCaP): 6.05
pEC50 (MCF7 [3]; Homo sapiens, MCF7): 6.15

CCCCCCCCCCCCC[C@@H]1C[C@@H](O)C[C@]2(CCC3(C=CC(=O)C=C3)O2)O1 [ACULEATIN A]
T/C (P388): 122%
LCK [4]: 0.4
pEC50 (Lu1 [1]; Homo sapiens, Lu1): 6.00
pEC50 (LNCaP [2]; Homo sapiens, LNCaP): 6.30
pEC50 (MCF7 [3]; Homo sapiens, MCF7): 6.70
Inhibition (MCF7 [5]): 10%
Activity (Lu1 [6]): inactive
Activity (LNCaP [7]): inactive
Activity (MCF7 [8]): inactive
Activity (Lu1 [9]): inactive
Activity (LNCaP [10]): inactive

CCCCCCCCCCCCC[C@@H]1C[C@@H](O)C[C@@]2(CCC3(C=CC(=O)C=C3)O2)O1 [ACULEATINS B]
pEC50 (Lu1 [1]; Homo sapiens, Lu1): 5.51
pEC50 (LNCaP [2]; Homo sapiens, LNCaP): 5.92
pEC50 (MCF7 [3]; Homo sapiens, MCF7): 5.72
